Series [1] concerns Human betaherpesvirus 5. As to the kind of experiment: Antiviral activity against Human cytomegalovirus infected in MRC5 cells assessed as reduction in viral plaque at 1.25 uM measured after 6 days by microscopic analysis. It counts as functional, cell-based. As to conditions: time 6.0 day. In short, it runs like this: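 MRC-5 fibroblasts seeded at 8k cells/well and infected 24 h later with fluorescent hCMV ANCHOR strain at MOI 1, with compound added at increasing concentrations. Cultured 6 days, fixed with formalin, nuclei stained with Hoechst, and imaged by high-content microscopy. Fluorescent plaques and replication centres were scored against DMSO-treated cells.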

For series [2], the system named is Human betaherpesvirus 5. As to the kind of experiment: Antiviral activity against Human cytomegalovirus infected in MRC5 cells measured after 6 days by fluorescence based microscopic analysis. It counts as functional, cell-based. As to conditions: Human betaherpesvirus 5, MRC5, 144 h; read-out: IC50. In outline:
(§1)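 MRC-5 primary fibroblasts in phenol red-free DMEM with 10% FBS were seeded 8k/well. At 24 h they were treated with compound, infected with hCMV ANCHOR at MOI 1, and fixed 6 days post infection. High-content imaging gave infection rate (fluorescent/total cells) and replication (integrated ANCHOR spot intensity) over ≥1000 cells/well, normalized to DMSO; mean of three wells ± SD.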

The nature of series [3]: Cytotoxicity against human MRC5 cells assessed as reduction in nuclei count measured after 6 days for Hoechst 33342 staining based microscopic analysis. Conditions: time 6 day. Type of series: cell-based. In outline:
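MRC-5 fibroblasts seeded at 8k/well in complete DMEM with 10% FBS and treated 24 h later with increasing compound concentrations. Incubated 6 days at 37 °C, 5% CO2. Formalin-fixed, Hoechst 33342 (1 μg mL–1) stained, and nuclei counted by high-content imaging. Counts normalized to DMSO wells. CC50 is the concentration halving the nuclei count. Mean of two wells ± SD.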

Series [4] in a line: Selectivity index, ratio of CC50 for human ARPE-19 cells assessed as reduction in nuclei count measured after […] 33342 staining based microscopic analysis to EC50 Human cytomegalovirus infected in ARPE-19 cells measured after 10 days by microscopic analysis. Type of series: toxicity, cell-based. As to conditions: read-out: Ratio CC50/EC50. In short, it runs like this:
(§2)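 CC50 comes from Hoechst nuclei counts after compound treatment, normalized to DMSO. IC50 comes from hCMV ANCHOR infection at MOI 1 in MRC-5 (read 6 dpi) or MOI 10 in ARPE-19 (read 10 dpi). Infection rate is fluorescent cells over total cells, from at least 1000 cells per well, in triplicate wells. SI is CC50 divided by IC50.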

Series [5] concerns Human betaherpesvirus 5. As to the kind of experiment: Antiviral activity against Human cytomegalovirus infected in ARPE-19 cells measured after 10 days by fluorescence based microscopic analysis. Type of series: functional, cell-based. Conditions: Human betaherpesvirus 5, ARPE-19, 240 h; read-out: IC50. In short, it runs like this:
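Cells were ARPE-19 in phenol red-free DMEM with 10% FBS, seeded 8k/well. At 24 h they received a range of compound concentrations and hCMV ANCHOR at MOI 10, then were fixed 10 days post infection. Imaging scored infection rate (fluorescent/total cells) and ANCHOR spot intensity over ≥1000 cells/well, normalized to DMSO and used to derive IC50; mean of three wells ± SD.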

A short description of series [6]: Selectivity index, ratio of CC50 for human MRC5 cells assessed as reduction in nuclei count measured after 6 days for Hoechst 33342 staining based microscopic analysis to EC50 Human cytomegalovirus infected in MRC5 cells measured after 6 days by microscopic analysis. It counts as toxicity, cell-based. As to conditions: time 6 day, read-out: Ratio CC50/EC50. In short, it runs like this: as §2

In series [7] the test system is Human betaherpesvirus 5. As to the kind of experiment: Antiviral activity against Human cytomegalovirus harboring ANCHOR infected in ARPE-19 cells assessed as reduction in viral infection measured after 10 days by microscopic analysis relative to control. As to conditions: time 10.0 day.
Series [8] deals with Human betaherpesvirus 5. As to the kind of experiment: Antiviral activity against Human cytomegalovirus infected in MRC5 cells assessed as reduction in viral plaque at 2.5 uM measured after 6 days by microscopic analysis relative to control. It counts as functional. Further details: scale not given: the % may be the effect or the level left. Conditions: time 6 day. In outline:
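Compound-treated MRC-5 fibroblasts were infected with hCMV ANCHOR at MOI 1, fixed 6 days post infection and imaged by fluorescence microscopy. Fluorescent viral plaques and replication centres were compared against vehicle (DMSO)-treated wells.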

For series [9], the system named is Human betaherpesvirus 5. As to the kind of experiment: Antiviral activity against Human cytomegalovirus harboring ANCHOR infected in MRC5 cells assessed as reduction in viral infection at measured after 6 days by microscopic analysis relative to control. It counts as functional, cell-based. Conditions: time 6.0 day. In outline: as §1
The nature of series [10]: Cytotoxicity against human ARPE-19 cells assessed as reduction in nuclei count measured after 10 days for Hoechst 33342 staining based microscopic analysis. Type of series: cell-based. As to conditions: time 10 day. In short, it runs like this:
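ARPE-19 epithelial cells seeded at 8k/well in complete DMEM with 10% FBS and treated with increasing compound concentrations 24 h later. Incubated 10 days at 37 °C. Formalin-fixed, stained with Hoechst 33342 (1 μg mL–1), and nuclei counted by high-content imaging. Counts normalized to DMSO wells. CC50 is the concentration reducing nuclei count by 50%. Mean of two wells ± SD.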

Series [11] relates to Human betaherpesvirus 5. As to the kind of experiment: Antiviral activity against Human cytomegalovirus harboring ANCHOR infected in MRC5 cells assessed as reduction in virus-induced cytopathic effect. It counts as functional, cell-based. (Cytopathic effects are the visible damage that an infection or toxin causes in cultured cells.)
Series [12] deals with Human betaherpesvirus 5. As to the kind of experiment: Antiviral activity against Human cytomegalovirus harboring ANCHOR infected in MRC5 cells assessed as reduction in viral infection at 0.75 uM measured after 6 days by microscopic analysis relative to control. Type of series: functional. Conditions: time 6 day. Further details: scale not given: the % may be the effect or the level left. In short, it runs like this: as §1

Series [13] relates to Human betaherpesvirus 5. As to the kind of experiment: Antiviral activity against Human cytomegalovirus harboring ANCHOR infected in ARPE-19 cells assessed as reduction in viral replication at 0.75 uM measured after 6 days by microscopic analysis relative to control. Type of series: functional. Conditions: time 6 day. In outline:
(§3)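 ARPE-19 epithelial cells grown in phenol red-free DMEM with 10% FBS, seeded 8k/well. After 24 h they were treated with compound and infected with hCMV ANCHOR (fluorescently labelled viral DNA) at MOI 10, then fixed 6 days post infection. High-content imaging scored infection rate (fluorescent/total cells) and replication (integrated ANCHOR spot intensity) over ≥1000 cells/well, normalized to DMSO; mean of three wells ± SD.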

Series [14] relates to Human betaherpesvirus 5. As to the kind of experiment: Antiviral activity against Human cytomegalovirus harboring ANCHOR infected in ARPE-19 cells assessed as reduction in viral infection at 0.75 uM measured after 6 days by microscopic analysis relative to control. It counts as functional. Conditions: time 6 day. In outline: as §3
Series [15] relates to Human betaherpesvirus 5. As to the kind of experiment: Antiviral activity against Human cytomegalovirus harboring ANCHOR infected in MRC5 cells assessed as reduction in viral replication at 0.75 uM measured after 6 days by microscopic analysis relative to control. Type of series: functional. Further details: scale not given: the % may be the effect or the level left. Conditions: time 6 day. In outline:
as §1

Experimental findings from ChEMBL document CHEMBL4699411, “A3- and A2B-nitrocorroles: synthesis and antiviral activity evaluation against human cytomegalovirus infection” (RSC Med Chem, 2020) are described below.

As a reminder, the pIC50 is the IC50 on a negative log10 scale, so that one unit is a factor of ten. Usually CC50 stands for the concentration that lowers cell viability or growth by half.

Each structure is given as a SMILES string. pIC50: −log10 of the molar value. Activity calls are given as the source filed them. The calls are words filed in the database; no cut-off is given here.

`O=[N+]([O-])c1cccc(-c2c3nc(c4ccc([nH]4)c(-c4cccc([N+](=O)[O-])c4F)c4ccc([nH]4)c(-c4cccc([N+](=O)[O-])c4F)c4ccc2[nH]4)C=C3)c1F`: the outcome in series [1] was Active. For the same molecule, the pIC50 in [2] is 5.74; in [5], 6.22. The CC50 at 144 h in [3] was over 50 µM. Also, in series [4], the selectivity ratio was over 82. Also, in series [6], the selectivity ratio at 144 h was over 27. Besides, the results for the Activity entry in series [7], in [8] and in series [9] were “Dose-dependent effect”, 100% and “Dose-dependent effect”, respectively. Moreover, the half-maximal cytotoxic concentration (CC50) at 240 h in [10] was over 50 µM.
On to `O=[N+]([O-])c1ccc(F)c(-c2c3nc(c4ccc([nH]4)c(-c4cc([N+](=O)[O-])ccc4F)c4ccc([nH]4)c(-c4cc([N+](=O)[O-])ccc4F)c4ccc2[nH]4)C=C3)c1`, for which the pIC50 was 5.82 in [2] and 5.89 in series [5]. The CC50 at 144 h in series [3] came out at 3.7 µM. Also, the selectivity ratio in series [4] was 39. In series [11], the result was Active. Besides, in series [6], the selectivity ratio at 144 h was 2.4. Further, the results for the Activity in series [12] and in series [15] were 60% and 80%, respectively. Moreover, the cytotoxic concentration (CC50) at 240 h in series [10] is 50 µM. Besides, the “fold change (FC)” value in series [13] was determined as 5; in series [14] it was 10.
